The source of these data is ChEMBL document CHEMBL3352791, “Thioaryl naphthylmethanone oxime ether analogs as novel anticancer agents” (J Med Chem, 2014).

pEC50: −log10 of the molar value. Active and inactive are the calls of the source. The calls are words filed in the database; no cut-off is given here.

In data set [1] the test system is MDA-MB-231. The data set can be described thus: Cell cycle arrest in human […] cells assessed as accumulation at G2 phase at 5 uM by propidium iodide staining by FACS analysis (reference value: 22.74%). Type of data set: functional. (In general: Flow cytometry measures light scatter and fluorescence of single cells or particles in a stream.)
The nature of data set [2]: Safety index, ratio of IC50 for human MCF10A cells to EC50 for human SW620 cells. Type of data set: toxicity, cell-based, SW-620. The note with it: MCF10A cells versus SW620 cells, read-out: Ratio IC50/EC50. The essentials: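 Safety index is the IC50 in the normal cells divided by the EC50 in the cancer cells. Both values come from MTT assays: cells in DMEM with 10% FBS, serum-starved 4 h, then exposed to compound across a 100nM-50µM dose range with 0.1% DMSO as vehicle control.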

Data set [3] can be described thus: Antiproliferative activity against human prostate, androgen receptor positive DU145 cells after 24 hrs by MTT assay. Type of data set: functional, cell-based, DU-145. The note with it: du-145. For orientation: Formazan colour is commonly taken as a measure of viable cells.
The subject of data set [4] is MCF7. As to the kind of experiment: Cell cycle arrest in human […] cells assessed as accumulation at subG1 phase at 2.5 uM by propidium iodide staining by FACS analysis (reference value: 0.1%). Type of data set: functional.
Another data set is described as follows: in vitro. As to conditions: human, MCF10A cells versus.
The subject of a further data set is HeLa. The data set can be described thus: Antiproliferative activity against human HeLa cells after 24 hrs by MTT assay. Type of data set: functional, cell-based. As to conditions: hela.
Data set [5] relates to MDA-MB-231. The data set can be described thus: Antiproliferative activity against human […] cells assessed as growth recovery treated up to 5 uM for 24 hrs followed by maintained in drug free medium for 72 hrs by MTT assay. Type of data set: functional.
For data set [6], the target named is Epidermal growth factor receptor (Homo sapiens) (UniProt P00533). As to the kind of experiment: Inhibition of EGF-induced EGFR phosphorylation at Tyr992 in human MDA-MB-231 cells at 1 uM by ELISA. Type of data set: cell-based.
The test system of data set [7] is MDA-MB-231. As to the kind of experiment: Induction of PTEN expression in human MDA-MB-231 cells at 1 uM after 24 hrs by qPCR analysis. Type of data set: functional, cell-based. The essentials: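 qPCR on MDA-MB-231 cells treated with 1µM compound; GAPDH as internal control.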
In data set [8] the target is T1, Signal transducer and activator of transcription 1-alpha/beta (Homo sapiens) (UniProt P42224).
T1 sequence (whole entry): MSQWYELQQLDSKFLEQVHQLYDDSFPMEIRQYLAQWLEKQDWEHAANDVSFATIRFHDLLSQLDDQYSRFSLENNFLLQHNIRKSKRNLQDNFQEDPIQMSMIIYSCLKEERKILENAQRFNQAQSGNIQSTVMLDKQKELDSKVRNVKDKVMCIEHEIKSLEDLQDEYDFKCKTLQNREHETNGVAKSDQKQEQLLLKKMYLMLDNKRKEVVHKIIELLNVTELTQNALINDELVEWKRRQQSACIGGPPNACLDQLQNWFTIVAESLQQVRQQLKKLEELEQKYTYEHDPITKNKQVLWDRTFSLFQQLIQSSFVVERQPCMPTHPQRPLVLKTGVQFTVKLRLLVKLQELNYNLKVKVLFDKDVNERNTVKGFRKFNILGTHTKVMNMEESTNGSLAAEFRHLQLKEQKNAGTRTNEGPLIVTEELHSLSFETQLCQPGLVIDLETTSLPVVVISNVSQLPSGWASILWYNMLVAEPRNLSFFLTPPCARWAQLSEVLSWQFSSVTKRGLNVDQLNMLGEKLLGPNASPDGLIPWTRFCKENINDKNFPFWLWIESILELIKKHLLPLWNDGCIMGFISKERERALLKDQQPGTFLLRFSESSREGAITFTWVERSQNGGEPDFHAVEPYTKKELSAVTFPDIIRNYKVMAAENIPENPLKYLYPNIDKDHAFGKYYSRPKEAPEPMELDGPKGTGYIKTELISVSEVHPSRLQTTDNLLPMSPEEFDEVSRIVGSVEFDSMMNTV
As to the kind of experiment: Inhibition of EGF-induced STAT1 phosphorylation in human MDA-MB-231 cells at 1 uM by ELISA. Type of data set: cell-based. Background: An ELISA detects its analyte on a solid surface through an enzyme-linked reagent.

For data set [9], the target named is T1, Signal transducer and activator of transcription 1-alpha/beta (Homo sapiens). As to the kind of experiment: Inhibition of basal level STAT1 phosphorylation in human MCF7 cells at 1 uM by ELISA. Type of data set: cell-based.
The target in data set [10] is cGMP-dependent 3',5'-cyclic phosphodiesterase (Homo sapiens) (UniProt O00408). As to the kind of experiment: Inhibition of PDE2A3 (unknown origin) activity at 1 to 10 uM. The essentials: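 Recombinant PDE isoform activity was read by fluorescence polarization. A binding reagent complexes with the nucleotide monophosphate that the phosphodiesterase generates from cAMP/cGMP, and this raises the polarization of the labelled substrate. Reference standards were PDE1A3 10µM IBMX, PDE2A3 1nM BAY 60-7550, PDE3CAT 1µM cilostazol, PDE4CAT rolipram, PDE5CAT 0.1µM sildenafil, PDE7A […], PDE8A1 10µM BRL-50481, PDE9A1 1µM SB 36216 and PDE11A1 dipyridamole.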

For data set [11], the system named is MCF7. As to the kind of experiment: Antiproliferative activity against human […] cells assessed as absence of growth recovery treated > 5 uM for 24 hrs followed by maintained in drug free medium for 72 hrs by MTT assay. Type of data set: functional, cell-based.
The subject of data set [12] is MDA-MB-231. As to the kind of experiment: Induction of cAMP level in human MDA-MB-231 cells at 0.1 to 25 uM in presence of forskolin. Type of data set: functional, cell-based. The method, boiled down: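 MDA-MB-231 cells serum-starved for 4 h, treated with 500μM IBMX for 30 min, then exposed to compound for a further 30 min. Cellular cAMP read by HTRF kit.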
The test system of data set [13] is MDA-MB-231. As to the kind of experiment: Inhibition of EGF expression in human MDA-MB-231 cells at 5 uM by ELISA. Type of data set: functional, cell-based.
The target of data set [14] is Epidermal growth factor receptor (Homo sapiens) (UniProt P00533). The data set can be described thus: Inhibition of EGF-induced EGFR phosphorylation at Tyr1173 in human MCF7 cells at 0.1 uM by ELISA. Type of data set: cell-based.
The target in data set [15] is Induced myeloid leukemia cell differentiation protein Mcl-1 (Homo sapiens) (UniProt Q07820). The data set can be described thus: Inhibition of basal level Mcl1 phosphorylation in human MDA-MB-231 cells at 1 uM by ELISA. Type of data set: cell-based.
The target in data set [16] is Epidermal growth factor receptor (Homo sapiens) (UniProt P00533). As to the kind of experiment: Inhibition of EGFR (unknown origin) at 10 uM.
The target of data set [17] is Platelet-derived growth factor receptor alpha (Homo sapiens) (UniProt P16234). The data set can be described thus: Inhibition of PDGFRalpha (unknown origin) at 10 uM. The essentials: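 Cell-free kinase profiling was run as a standard 33P-ATP-based in vitro kinase assay.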
In data set [18] the target is Epidermal growth factor receptor (Homo sapiens) (UniProt P00533). As to the kind of experiment: Inhibition of EGF-induced EGFR2 phosphorylation in human MDA-MB-231 cells at 1 uM by ELISA. Type of data set: cell-based. The essentials: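 MDA-MB-231 cells pretreated 1 h in serum-free medium, then EGF-stimulated for 15 min and lysed. Equal lysate protein (Bradford) assayed by ELISA kits for p-EGFR (Tyr1068, Tyr845, Tyr1173) and p-HER2. Absorbance read at 450 nm, normalized to total EGFR or HER2.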

In data set [19] the test system is MDA-MB-231. As to the kind of experiment: Cytotoxicity against human MDA-MB-231 cells assessed as cell viability at 5 uM by MTT assay in presence of 100 ng/ml pertussis toxin for 16 hrs. Type of data set: functional, cell-based.
Data set [20] relates to MDA-MB-231. The data set can be described thus: Inhibition of INS expression in human MDA-MB-231 cells at 5 uM by ELISA. Type of data set: functional, cell-based.
Data set [21] deals with MDA-MB-231. The data set can be described thus: Inhibition of TGF-beta1 expression in human MDA-MB-231 cells at 1 uM after 24 hrs by qPCR analysis. Type of data set: functional, cell-based. The essentials: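 Gene expression was measured by qPCR in MDA-MB-231 breast cancer cells treated with 1µM compound. GAPDH served as the housekeeping internal control.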

Chain of Epidermal growth factor receptor (Homo sapiens) (P00533 whole entry): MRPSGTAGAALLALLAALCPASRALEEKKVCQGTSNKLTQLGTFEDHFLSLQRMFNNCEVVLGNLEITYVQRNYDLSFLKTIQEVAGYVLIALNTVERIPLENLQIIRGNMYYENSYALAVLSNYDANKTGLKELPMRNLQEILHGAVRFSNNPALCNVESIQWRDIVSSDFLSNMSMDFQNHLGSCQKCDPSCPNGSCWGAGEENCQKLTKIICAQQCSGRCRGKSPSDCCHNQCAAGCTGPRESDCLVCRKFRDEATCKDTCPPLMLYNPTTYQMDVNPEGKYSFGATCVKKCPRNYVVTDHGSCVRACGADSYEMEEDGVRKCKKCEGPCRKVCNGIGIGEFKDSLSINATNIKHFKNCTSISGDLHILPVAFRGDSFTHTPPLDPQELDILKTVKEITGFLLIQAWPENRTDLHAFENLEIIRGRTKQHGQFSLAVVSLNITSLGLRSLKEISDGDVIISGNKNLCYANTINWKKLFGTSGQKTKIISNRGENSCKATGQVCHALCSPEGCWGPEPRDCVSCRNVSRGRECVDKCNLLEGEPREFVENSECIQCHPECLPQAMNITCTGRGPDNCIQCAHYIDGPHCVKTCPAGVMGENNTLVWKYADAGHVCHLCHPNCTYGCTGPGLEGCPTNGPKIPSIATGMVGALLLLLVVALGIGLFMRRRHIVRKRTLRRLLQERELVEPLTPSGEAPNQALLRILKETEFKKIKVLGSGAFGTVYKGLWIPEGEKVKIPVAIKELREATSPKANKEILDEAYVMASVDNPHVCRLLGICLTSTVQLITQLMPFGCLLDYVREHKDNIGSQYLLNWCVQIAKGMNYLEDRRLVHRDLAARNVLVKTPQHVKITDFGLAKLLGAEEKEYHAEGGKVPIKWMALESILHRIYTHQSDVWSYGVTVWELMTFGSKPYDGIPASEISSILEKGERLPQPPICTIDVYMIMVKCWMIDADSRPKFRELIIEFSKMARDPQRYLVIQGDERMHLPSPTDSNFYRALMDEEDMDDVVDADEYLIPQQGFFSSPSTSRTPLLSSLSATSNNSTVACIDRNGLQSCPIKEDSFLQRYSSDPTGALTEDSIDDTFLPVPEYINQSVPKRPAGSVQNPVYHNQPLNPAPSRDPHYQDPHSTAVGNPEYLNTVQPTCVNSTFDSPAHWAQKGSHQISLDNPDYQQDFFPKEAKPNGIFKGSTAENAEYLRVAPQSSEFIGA
Chain of Platelet-derived growth factor receptor alpha (Homo sapiens) (P16234 whole entry): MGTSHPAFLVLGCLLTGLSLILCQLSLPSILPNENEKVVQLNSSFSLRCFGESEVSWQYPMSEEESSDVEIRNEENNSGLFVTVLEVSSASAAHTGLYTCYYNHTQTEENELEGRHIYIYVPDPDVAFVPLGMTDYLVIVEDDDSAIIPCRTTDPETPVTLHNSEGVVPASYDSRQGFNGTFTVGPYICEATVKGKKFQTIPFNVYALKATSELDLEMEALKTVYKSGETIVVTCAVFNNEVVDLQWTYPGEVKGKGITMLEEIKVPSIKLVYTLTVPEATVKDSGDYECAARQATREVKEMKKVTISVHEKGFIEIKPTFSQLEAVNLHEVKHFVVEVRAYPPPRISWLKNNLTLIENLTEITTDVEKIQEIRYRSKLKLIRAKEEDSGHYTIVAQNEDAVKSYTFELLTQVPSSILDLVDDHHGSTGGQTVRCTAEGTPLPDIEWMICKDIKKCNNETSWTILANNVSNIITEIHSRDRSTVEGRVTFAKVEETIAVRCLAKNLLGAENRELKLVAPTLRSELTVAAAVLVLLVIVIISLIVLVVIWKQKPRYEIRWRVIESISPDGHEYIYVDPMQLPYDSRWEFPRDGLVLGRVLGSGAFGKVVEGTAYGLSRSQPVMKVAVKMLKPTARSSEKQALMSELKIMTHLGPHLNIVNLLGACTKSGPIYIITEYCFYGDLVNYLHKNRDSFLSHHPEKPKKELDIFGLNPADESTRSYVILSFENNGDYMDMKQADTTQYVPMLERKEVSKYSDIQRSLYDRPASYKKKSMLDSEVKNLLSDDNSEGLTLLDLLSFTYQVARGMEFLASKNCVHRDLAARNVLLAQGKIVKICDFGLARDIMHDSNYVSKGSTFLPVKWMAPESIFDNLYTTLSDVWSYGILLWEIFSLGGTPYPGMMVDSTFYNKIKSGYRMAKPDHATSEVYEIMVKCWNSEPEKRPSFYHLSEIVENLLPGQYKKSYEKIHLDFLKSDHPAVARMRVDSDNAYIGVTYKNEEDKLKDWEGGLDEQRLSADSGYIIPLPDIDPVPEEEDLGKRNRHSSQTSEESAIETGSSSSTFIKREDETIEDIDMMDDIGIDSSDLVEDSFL
Chain of cGMP-dependent 3',5'-cyclic phosphodiesterase (Homo sapiens) (O00408 whole entry, canonical isoform): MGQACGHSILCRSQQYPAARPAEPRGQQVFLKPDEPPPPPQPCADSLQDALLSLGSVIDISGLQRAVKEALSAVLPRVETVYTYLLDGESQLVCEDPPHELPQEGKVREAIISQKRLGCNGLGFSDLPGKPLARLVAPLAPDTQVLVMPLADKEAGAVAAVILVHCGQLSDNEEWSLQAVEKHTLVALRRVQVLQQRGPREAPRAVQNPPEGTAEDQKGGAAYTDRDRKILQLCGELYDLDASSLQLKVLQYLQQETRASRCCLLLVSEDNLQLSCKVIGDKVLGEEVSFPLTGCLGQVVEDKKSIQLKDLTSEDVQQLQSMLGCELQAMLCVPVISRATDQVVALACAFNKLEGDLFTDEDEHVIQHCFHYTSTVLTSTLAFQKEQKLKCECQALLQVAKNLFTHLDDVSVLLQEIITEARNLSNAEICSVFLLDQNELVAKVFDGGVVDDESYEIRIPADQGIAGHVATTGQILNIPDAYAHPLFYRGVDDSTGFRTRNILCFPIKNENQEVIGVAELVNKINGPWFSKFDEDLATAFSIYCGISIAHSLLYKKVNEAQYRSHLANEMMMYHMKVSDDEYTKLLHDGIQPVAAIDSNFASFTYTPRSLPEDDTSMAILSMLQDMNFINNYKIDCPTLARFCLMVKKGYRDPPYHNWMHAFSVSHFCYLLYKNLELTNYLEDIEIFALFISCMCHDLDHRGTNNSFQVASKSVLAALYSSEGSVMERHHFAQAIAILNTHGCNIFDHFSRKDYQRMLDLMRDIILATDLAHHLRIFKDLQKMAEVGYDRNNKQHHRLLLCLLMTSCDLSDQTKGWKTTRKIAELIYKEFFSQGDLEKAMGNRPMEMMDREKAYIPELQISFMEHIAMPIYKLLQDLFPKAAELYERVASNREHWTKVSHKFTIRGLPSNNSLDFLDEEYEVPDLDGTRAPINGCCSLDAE
Chain of Induced myeloid leukemia cell differentiation protein Mcl-1 (Homo sapiens) (Q07820 whole entry): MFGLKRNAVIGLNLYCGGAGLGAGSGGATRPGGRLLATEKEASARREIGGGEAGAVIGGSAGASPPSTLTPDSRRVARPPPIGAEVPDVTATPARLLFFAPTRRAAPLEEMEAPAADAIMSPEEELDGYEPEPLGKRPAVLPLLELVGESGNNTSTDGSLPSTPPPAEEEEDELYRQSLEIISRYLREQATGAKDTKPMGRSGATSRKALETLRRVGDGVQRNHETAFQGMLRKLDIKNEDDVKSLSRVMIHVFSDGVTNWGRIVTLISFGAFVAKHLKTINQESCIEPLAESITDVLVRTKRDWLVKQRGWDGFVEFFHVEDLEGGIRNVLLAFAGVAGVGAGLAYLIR

As usually defined, the pEC50 is the EC50 on a negative log10 scale, so that one unit is a factor of ten. With `CCN(CC)CCO/N=C(\c1ccc(SC)cc1)c1cccc2ccccc12.O=C(O)C(=O)O`, the Activity amounted to 8.5% with MDA-MB-231 [1], 0.4% in the data set on MCF7 [4] and 20% in the data set with MDA-MB-231 [5]. In addition, the selectivity ratio in data set [2] came out at 2.2; in “in vitro”, 16.6. The pEC50 in data set [3] was 5.05; with HeLa, 5.12.

For `CCN(CC)CCO/N=C(\c1ccc(SC)cc1)c1cccc2ccccc12`, the inhibition result (in data set [6]; in the data set on MDA-MB-231 [13]; in data set [14]; in data set [15]; in data set [18]; with MDA-MB-231 [21]) was “Active” throughout. Also, the outcome in the data set on MDA-MB-231 [7], in the data set with MCF7 [11] and with MDA-MB-231 [12] was Active. Further, the inhibition result (in data set [8]; in data set [9]; in data set [10]; in [16]; in data set [17]; in the data set on MDA-MB-231 [19]) was “inactive” throughout. Besides, the inhibition entry with MDA-MB-231 [20] was “inactive”.
